# Fibroblast inh – blocks proliferation of human lung fibroblasts. LL 47 human lung fibroblast viability, ATP luminescence; active compounds read low. viability, % at 10 µM. 1.1% of 85,000 active;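 active = viability at or below 50% in the single dose screen; inactive = viability above 50%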;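 also: compound exposure lasted 72 h before the ATP readout; 100% = median luminescence of untreated cell-only wells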
#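 Test system: LL 47 human lung fibroblasts / Quantity: 1,150 cells in each well / Medium: IMEM growth medium with 15% fetal bovine serum / Incubation: 72 h compound exposure at 37 °C after overnight plating / Detection: CellTiter-Glo luminescence measuring cellular ATP / Read-out: % viability versus median cells-only luminescence / Benchmarks: cell-only wells, no compound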
# H69AR growth 86K – blocks growth of human H69AR lung tumor cells; H69AR lung tumor viability, ATP luminescence, 72 h; active compounds read low; viability, % at 10 µM; 6% of 85,000 active; AID 598;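 active = viability at or below 40%; inactive = viability above 40%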;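 also: multidrug resistant small cell line overexpressing MRP-1 efflux transporter; 100% = mean luminescence of untreated control wells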
# Jurkat tox 60K – cytotoxic compounds reducing Jurkat cell viability; Jurkat E6.1 viability, ATP luminescence, 48 h; inhibition, % at 4 µM; 1.2% of 56,000 active; AID 463;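 active = inhibition above the mean inhibition of all tested compounds plus 3 SD, cut at about 28% in these data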
# HUVEC prolif 384 – blocks proliferation of human endothelial cells; HUVEC proliferation, CellTiter-Glo luminescence, 72 h; active compounds read low; viability, % at 10 µM (by protocol); 1.1% of 86,000 active; AID 648;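 active = viability at or below 30%; inactive = viability above 30%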;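 also: 100% = median luminescence of DMSO-only cell control wells on each plate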
# Numbers without * were called inactive; / = not tested or not shown. An excerpt weighted towards active compounds, which were near 6.6% of everything screened.
SMILES,Fibroblast inh,H69AR growth 86K,Jurkat tox 60K,HUVEC prolif 384
CNC(=O)/C=C1\NC(C)(C)Cc2c1ccc1ccccc21,89.5,22.7*,/,80.2
CCN(CC)S(=O)(=O)c1cccc(C(=O)Nc2nc3cc4c(cc3s2)OCCO4)c1,95.0,22.5*,35.9*,104.0
O=C(c1ccccc1)N1CCN2C(=O)c3ccccc3C12c1ccc(Cl)cc1 (centres undefined),74.0,66.7,/,72.6
CCOc1cc(C(=S)N2CCOCC2)ccc1OC,95.9,96.4,/,108.5
Cc1cc2c(N3CCCCC3C)ncnc2s1 (centres undefined),94.4,36.8*,16.1,102.3
C=CCn1c(O)c(N=NC(=O)CNC(=O)/C=C/c2ccco2)c2ccccc21,95.5,74.8,/,85.7
N=c1n(CCN2CCCCC2)c2ccccc2n1CC(O)c1cccc(Br)c1 (centres undefined),46.4*,22.3*,2.8,64.7
OC1(c2cccc(C(F)(F)F)c2)CCN(c2ncnc3c2[nH]c2ccc(F)cc23)CC1,61.5,2.4*,52.8*,6.4*
CCOc1ccccc1NC(=O)C1CCN(S(=O)(=O)c2cccc3cccnc23)CC1,97.0,86.7,-0.5,85.3
CCOC(=O)c1nnn(-c2nonc2N)c1COc1cc(C)c(Cl)c(C)c1,102.1,23.7*,5.4,99.4
CN(C)C/C(Cl)=C(\Cl)c1ccccc1,99.3,12.1*,/,97.3
Cc1ccc(Sc2nc3c(c(=O)[nH]c(=O)n3C)n2CCc2ccccc2)cc1,81.7,14.1*,/,68.2
COC(=O)CN1C(=O)C(O)(CC(=O)c2ccc(C)o2)c2ccccc21 (centres undefined),100.7,78.7,-6.4,94.7
Nc1nc(Nc2cccc3ccccc23)nc(C2CCCC2=O)n1 (centres undefined),91.3,0.8*,-0.3,14.8*
CC(=O)Nc1cccc(Oc2cc(C#N)c(C#N)cc2N2CCCCCC2)c1,89.8,31.6*,-0.7,70.2
COc1cccc(-c2nc(-c3ccc(NC(=O)c4cccnc4)cc3)no2)c1,99.9,25.8*,-4.0,101.0
COC(=O)N1CC(=O)N(OC)C1c1ccc(Cl)cc1Cl (centres undefined),83.6,/,-2.0,99.0
CC(C)(C)c1cnnn1-c1ccc(C(=O)CCl)cc1,15.6*,1.6*,/,40.0
COc1cc2c(cc1OC)C(C(=O)Nc1ccc3c(c1)OCCO3)C(c1cccnc1)N(C)C2=O (centres undefined),100.6,93.1,/,103.3
O=c1nc2n(c3sc4c(c13)CCC4)Cc1ccccc1-2,97.7,94.6,/,92.4
C=CCCCCCCCCc1nc(=S)[nH][nH]1,90.6,20.9*,/,94.3
Cc1nc(Nc2nc(-c3ccccc3)cc(=O)[nH]2)nc2ccccc12,13.2*,14.3*,11.3,5.0*
CCCCNc1ncnc2c1cnn2-c1ccccc1,67.8,13.0*,90.2*,72.3
Cc1cccn2c(=O)c3cc(C(=O)NCc4ccco4)c(=N)n(C(C)C)c3nc12,100.3,69.9,/,94.3
CSc1cc(/C=N/O)c(SC)s1,/,/,-13.2,/
SMILES,Fibroblast inh,H69AR growth 86K,Jurkat tox 60K,HUVEC prolif 384
C=CC[n+]1c(-c2ccc(OC)c(OC)c2)csc1NNC(=O)Nc1ccccc1,92.6,85.3,/,101.5
CCOC(=O)CN1C(=O)C(O)(CC(=O)c2cccc(OC)c2)c2ccccc21 (centres undefined),95.0,27.6*,3.7,101.2
O=C(Nc1c(-c2ccccc2)nc2sccn12)c1ccccc1,102.2,92.6,3.4,88.5
COc1ccc2[nH]c(=O)c(CN(Cc3cccs3)Cc3nnnn3C(C)(C)C)cc2c1,102.1,72.3,1.4,84.7
Cc1ccc(C(=O)N/N=C/c2ccc([N+](=O)[O-])s2)cc1,49.1*,20.3*,/,36.4
CCCCC(=O)Nc1ccc(C(=O)Nc2ccc(S(=O)(=O)N3CCCC3)cc2)cc1,41.9*,62.8,12.5,93.4
O=C(NCC(c1cccs1)N1CCOCC1)c1ccc(Cl)s1 (centres undefined),63.8,17.6*,95.0*,81.6
CC(/C=N/NC(=O)c1cccnc1)=C\c1ccco1,111.3,95.5,/,98.9
OCCSc1nc2ccccc2n1CCOc1ccccc1,99.6,100.9,/,78.8
COc1ccc(C(=O)NCCNC(=O)c2cc(OCC(F)(F)F)ccc2OCC(F)(F)F)cc1,96.3,93.4,/,103.3
CCCCN=C(C)c1c(O)c2ccccc2oc1=O,/,99.2,-1.8,93.1
Cn1c(=O)c2c(nc3sccn32)n(C)c1=O,106.7,87.6,/,90.4
O=Cc1c(Sc2ccccn2)nc2ccccn2c1=O,102.0,21.7*,/,85.4
CCOc1ccccc1N1CCN(C(=O)C2c3ccccc3Oc3ccccc32)CC1,68.1,19.3*,/,56.1

# Bioassay records from PubChem.
